Results on 23 compounds are retold here after ChEMBL document CHEMBL1149815, “New amido derivatives as potential BKCa potassium channel activators. XI” (Eur J Med Chem, 2008).

Usually Emax stands for the maximal effect, on the per cent scale that the assay sets. The term IC50 denotes the concentration needed to halve the response being measured.

Holding throughout (assay type): tissue-based
Assay [1] deals with Calcium-activated potassium channel subunit alpha-1 (Rattus norvegicus) (UniProt Q62976). Briefly: (§1) Induction of BK channel mediated vasorelaxation activity in Kcl-induced contraction in Wistar rat aorta. The method, boiled down:
(§2)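 Endothelium-denuded thoracic aortic rings from male normotensive Wistar rats (250-350 g), equilibrated 60 min. Denudation was confirmed by acetylcholine relaxation below 10% of KCl tone. Rings were precontracted with 20 mM KCl; at plateau, 3-fold increasing concentrations were added cumulatively. Efficacy was maximal relaxation as % of KCl tone. pIC50 was -log molar concentration halving tone, not derived if efficacy was below 50%. 5-10 experiments.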

Assay [2] addresses Calcium-activated potassium channel subunit alpha-1 (Rattus norvegicus, UniProt Q62976). Described as §1. The method, boiled down: as §2
Assay [3] deals with Calcium-activated potassium channel subunit alpha-1 (Rattus norvegicus) (UniProt Q62976). Description: Induction of BK channel mediated vasorelaxation activity in Kcl-induced contraction in Wistar rat aorta in presence of IbTX. The method, boiled down:
as §2

Sequence of Calcium-activated potassium channel subunit alpha-1 (Q62976 whole entry): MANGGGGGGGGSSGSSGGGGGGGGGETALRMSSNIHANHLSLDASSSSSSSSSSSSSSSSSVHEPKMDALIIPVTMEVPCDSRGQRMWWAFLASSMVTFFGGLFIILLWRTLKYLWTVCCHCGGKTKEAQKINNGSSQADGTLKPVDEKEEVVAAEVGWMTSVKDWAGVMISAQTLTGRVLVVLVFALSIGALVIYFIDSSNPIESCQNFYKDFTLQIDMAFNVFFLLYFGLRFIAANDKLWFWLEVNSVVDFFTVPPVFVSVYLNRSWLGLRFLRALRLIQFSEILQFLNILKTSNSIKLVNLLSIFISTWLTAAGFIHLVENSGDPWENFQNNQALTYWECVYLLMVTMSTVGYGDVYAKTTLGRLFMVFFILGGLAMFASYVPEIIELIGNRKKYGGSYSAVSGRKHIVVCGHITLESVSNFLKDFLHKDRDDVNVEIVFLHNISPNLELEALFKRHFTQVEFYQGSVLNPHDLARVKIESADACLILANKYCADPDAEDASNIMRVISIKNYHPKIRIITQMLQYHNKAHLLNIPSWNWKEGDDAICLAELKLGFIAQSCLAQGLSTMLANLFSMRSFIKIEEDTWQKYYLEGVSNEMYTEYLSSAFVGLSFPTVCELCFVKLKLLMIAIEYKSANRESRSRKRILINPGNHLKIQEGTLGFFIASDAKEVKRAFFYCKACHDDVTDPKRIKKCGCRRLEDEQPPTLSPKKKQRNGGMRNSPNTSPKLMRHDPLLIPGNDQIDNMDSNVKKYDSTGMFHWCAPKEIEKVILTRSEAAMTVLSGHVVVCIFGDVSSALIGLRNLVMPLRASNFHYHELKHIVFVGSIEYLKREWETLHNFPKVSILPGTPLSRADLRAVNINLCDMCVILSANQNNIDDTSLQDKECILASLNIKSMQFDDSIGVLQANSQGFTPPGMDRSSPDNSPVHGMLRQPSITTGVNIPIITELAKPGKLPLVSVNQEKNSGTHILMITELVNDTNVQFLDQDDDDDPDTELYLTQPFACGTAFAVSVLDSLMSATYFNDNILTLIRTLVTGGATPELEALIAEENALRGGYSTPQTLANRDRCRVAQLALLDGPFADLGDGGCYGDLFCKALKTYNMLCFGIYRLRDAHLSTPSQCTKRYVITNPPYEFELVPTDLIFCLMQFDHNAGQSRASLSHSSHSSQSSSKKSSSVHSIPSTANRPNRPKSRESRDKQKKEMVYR
Sequence of Calcium-activated potassium channel subunit alpha-1 (Rattus norvegicus) (Q62976 whole entry): as above

Regarding `O=C(Cc1ccccc1O)NCc1ccccc1`, in assay [1], the Emax was 33%.

Regarding `COc1ccccc1CC(=O)Nc1cc(Cl)ccc1O`, the maximal effect (Emax) in assay [1] was 37%.

As for `Cc1cc([N+](=O)[O-])ccc1NC(=O)Cc1ccccc1O`, the maximal response (Emax) stood at 84% in assay [1] and 32% in assay [3]. For the same compound, the IC50 in assay [2] is 20 µM.

Turning to `O=C(Cc1ccccc1O)Nc1ccc([N+](=O)[O-])cc1`, the Emax in assay [1] worked out at 79%. The IC50 in assay [2] was 22.9 µM.

`O=C(NCc1ccccc1[N+](=O)[O-])c1ccccc1O`: the Emax in assay [1] stood at 47%.

Turning to `COc1ccccc1CC(=O)Nc1ccc([N+](=O)[O-])cc1`, the maximal effect (Emax) in assay [1] came to 29%.

For the compound `O=C(Cc1ccccc1C(F)(F)F)Nc1cc(Cl)ccc1O`, in assay [1], the maximal response (Emax) turned out to be 50%.

As to `COc1ccccc1C(=O)NCc1ccccc1[N+](=O)[O-]`, the maximal effect (Emax) in assay [1] was determined as 29%.

With `COc1ccccc1CC(=O)NCc1ccccc1`, in assay [1], the Emax came out at 25%.

On to `O=C(NCc1ccccc1)c1ccccc1O`, for which, in assay [1], the maximum response (Emax) came out at 47%.

For `COc1ccccc1CC(=O)Nc1cc([N+](=O)[O-])ccc1OC`, the Emax in assay [1] was 21%.

On to `COc1ccccc1C(=O)NCc1ccccc1`, for which the Emax in assay [1] worked out at 23%.

With `O=C(Cc1ccccc1O)Nc1ccccc1F`, the maximal effect (Emax) in assay [1] was 43%.

Turning to `COc1ccccc1CNC(=O)c1ccccc1OC`, in assay [1], the maximal response (Emax) was 16%.

As for `COc1ccc([N+](=O)[O-])cc1NC(=O)Cc1ccccc1O`, in assay [1], the Emax was determined as 82%. Further, the IC50 in assay [2] was 18.2 µM.

For `COc1ccccc1CC(=O)Nc1cc(C)ccc1O`, in assay [1], the Emax came out at 61%. The IC50 in assay [2] was 24.5 µM.

Turning to `COc1ccccc1CC(=O)Nc1ccccc1F`, in assay [1], the Emax came to 28%.

Take `COc1ccccc1CNC(=O)Cc1ccccc1OC`: in assay [1], the Emax worked out at 22%.

On to `O=C(Cc1ccccc1C(F)(F)F)Nc1ccccc1F`, for which the maximal response (Emax) in assay [1] was found to be 55%. In addition, the concentration for half-maximal inhibition (IC50) in assay [2] is 27.5 µM.

For `O=C(Cc1ccccc1O)NCc1ccccc1[N+](=O)[O-]`, in assay [1], the maximal effect (Emax) turned out to be 40%.

`O=c1[nH]c2cc(C(F)(F)F)ccc2n1-c1cc(C(F)(F)F)ccc1O`: the IC50 in assay [2] is 4.37 µM.

`O=C(Cc1ccccc1O)Nc1ccccc1`: the Emax in assay [1] stood at 40%.

Regarding `COc1ccccc1CNC(=O)Cc1ccccc1O`, the Emax in assay [1] is 40%.
